Laboratory results as given in ChEMBL document CHEMBL1131427, “Synthesis of imidazo[1,2-a]pyridines as antiviral agents” (J Med Chem, 1998).
Values after ≈ are worked out from the molar mass of the structure shown.

Assays:
Human alphaherpesvirus 3 [1] = test: Anti-VZV activity against OKA strain TK+ in HEL cells; assay type: functional, organism-based; conditions: Human alphaherpesvirus 3, oka
Human alphaherpesvirus 3 [2] = test: Anti-VZV activity against YS TK+ in HEL cells; assay type: functional, organism-based; conditions: Human alphaherpesvirus 3, HEL
Human alphaherpesvirus 3 [3] = test: Anti-VZV activity against YS/R TK- in HEL cells; assay type: functional, organism-based; conditions: Human alphaherpesvirus 3, ys-r
[4] = Ratio of Cytotoxicity concentration to that of virus-inhibitory concentration.; assay type: functional
How it was run: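 Selectivity index is the 50% cytotoxic concentration in HEL cells divided by the 50% inhibitory concentration against CMV strain AD-169 in HEL cells.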

Human betaherpesvirus 5 = test: Anti CMV (Cytomegalovirus- virus) activity against AD-169 strain in HEL cells; assay type: functional, organism-based; conditions: Human betaherpesvirus 5, HEL
How it was run: (§1)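 Run in human embryonic lung (HEL) cells. The value is the 50% virus-inhibitory concentration, given in µg/mL.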

Cytomegalovirus = test: Anti CMV (Cytomegalovirus- virus) activity against Davis strain in HEL cells; assay type: functional, organism-based; conditions: Human betaherpesvirus 5, HEL; how it was run: as §1
HEL [5] = test: Inhibition of cell proliferation expressed as CC50; assay type: functional, Homo sapiens
Human alphaherpesvirus 3 [6] = test: Anti-VZV activity against 07/1 TK- in HEL cells; assay type: functional, organism-based; conditions: Human alphaherpesvirus 3, HEL
HEL [7] = test: The compound was tested for Anti-VZV activity against YS strain TK+ in HEL cells; assay type: functional, cell-based; conditions: Homo sapiens; how it was run: as §1
HEL [8] = test: The compound was tested for Anti-VZV activity against 07/1 strain TK- in HEL cells; assay type: functional, cell-based; conditions: Homo sapiens; how it was run: as §1
HEL [9] = test: The compound was tested for inhibition of cell proliferation in Human Embryonic Lung (HEL) Cells.; assay type: functional
[10] = Ratio of 50% cytotoxic concentration to 50% virus-inhibitory concentration [the latter based on the 50% inhibitory concentration for CMV (AD-169 strain); assay type: functional
HEL [11] = test: The compound was tested for Anti-VZV activity against YS/R strain TK- in HEL cells; assay type: functional, cell-based; conditions: Homo sapiens; how it was run: as §1

SMILES | IC50 (Human alphaherpesvirus 3 [1]) | IC50 (Human alphaherpesvirus 3 [2]) | IC50 (Human alphaherpesvirus 3 [3]) | Selectivity index [4] | IC50 (Human betaherpesvirus 5) | IC50 (Cytomegalovirus) | CC (HEL [5]) | IC50 (Human alphaherpesvirus 3 [6]) | IC50 (HEL [7]) | IC50 (HEL [8]) | CC50 (HEL [9]) | Selectivity index [10] | IC50 (HEL [11])
Cc1nc2ccccn2c1CSCc1ccccc1 | 0.37 µg/mL (≈ 1.38 µM) | 0.23 µg/mL (≈ 0.857 µM) | 0.28 µg/mL (≈ 1.04 µM) | 275 | 0.12 µg/mL (≈ 0.447 µM) | 0.13 µg/mL (≈ 0.484 µM) | 33 µg/mL | 0.5 µg/mL (≈ 1.86 µM) |  |  |  |  | 
Cc1ccc2ncc(CSCc3ccccc3)n2c1 | 0.74 µg/mL (≈ 2.76 µM) | 6.4 µg/mL (≈ 23.8 µM) | 1.2 µg/mL (≈ 4.47 µM) | 77 | 0.3 µg/mL (≈ 1.12 µM) | 0.5 µg/mL (≈ 1.86 µM) | 23 µg/mL | 2.58 µg/mL (≈ 9.61 µM) |  |  |  |  | 
FC(F)(F)c1cc(Cl)c2ncc(CSCc3ccccc3)n2c1 | 6.6 µg/mL (≈ 18.5 µM) | 8.8 µg/mL (≈ 24.7 µM) | 9.8 µg/mL (≈ 27.5 µM) | <8 | > 5 µg/mL | > 5 µg/mL | 40 µg/mL | > 5 µg/mL |  |  |  |  | 
Cc1c(Br)cc(Br)c2ncc(CSCc3ccccc3)n12 | > 50 µg/mL | > 50 µg/mL | > 20 µg/mL |  | > 50 µg/mL | > 50 µg/mL | >50 µg/mL | > 50 µg/mL |  |  |  |  | 
Cc1ccn2c(CSCCc3ccccc3)cnc2c1 | 0.2 µg/mL (≈ 0.708 µM) | 0.5 µg/mL (≈ 1.77 µM) | 0.66 µg/mL (≈ 2.34 µM) | >151 | 0.33 µg/mL (≈ 1.17 µM) | 0.35 µg/mL (≈ 1.24 µM) | >50 µg/mL | 0.95 µg/mL (≈ 3.36 µM) |  |  |  |  | 
Cc1cc(Br)cn2c(CSCc3ccccc3)cnc12 | 5.5 µg/mL (≈ 15.8 µM) | 7 µg/mL (≈ 20.2 µM) | 0.86 µg/mL (≈ 2.48 µM) | >417 | 0.12 µg/mL (≈ 0.346 µM) | 0.12 µg/mL (≈ 0.346 µM) | >50 µg/mL | 1.4 µg/mL (≈ 4.03 µM) |  |  |  |  | 
Cc1ccn2c(CSCc3ccccc3Cl)cnc2c1 | 1.8 µg/mL (≈ 5.94 µM) | > 5 µg/mL | > 5 µg/mL | 36 | 0.5 µg/mL (≈ 1.65 µM) | 0.7 µg/mL (≈ 2.31 µM) | 18 µg/mL | > 5 µg/mL |  |  |  |  | 
Cc1ccc(C)n2c(CSCc3ccccc3)cnc12 | > 2 µg/mL | > 2 µg/mL | > 2 µg/mL | 2.5 | 1.2 µg/mL (≈ 4.25 µM) | > 2 µg/mL | 3 µg/mL | > 2 µg/mL |  |  |  |  | 
Cc1ccn2c(CSCC(F)(F)F)cnc2c1 | > 50 µg/mL |  |  |  | 40 µg/mL (≈ 154 µM) | 42 µg/mL (≈ 161 µM) |  |  | > 50 µg/mL | > 50 µg/mL | > 50 µg/mL | >1.2 | > 50 µg/mL
Cc1ccn2c(CSCc3ccc(Cl)cc3)cnc2c1 | 2 µg/mL (≈ 6.6 µM) | > 5 µg/mL | > 5 µg/mL | 16 | 1.2 µg/mL (≈ 3.96 µM) | 1.6 µg/mL (≈ 5.28 µM) | 19 µg/mL | > 5 µg/mL |  |  |  |  | 
Cc1ccn2c(CSCc3ccccc3)cnc2c1 | 15 µg/mL (≈ 55.9 µM) | 17 µg/mL (≈ 63.3 µM) | 10 µg/mL (≈ 37.3 µM) | 13 | 3.5 µg/mL (≈ 13 µM) | 3.5 µg/mL (≈ 13 µM) | 45 µg/mL |  |  |  |  |  | 
Cc1cc(Br)c2ncc(CSCc3ccccc3)n2c1 | 31 µg/mL (≈ 89.3 µM) | > 50 µg/mL | 4 µg/mL (≈ 11.5 µM) | >45 | 1.1 µg/mL (≈ 3.17 µM) | 1.1 µg/mL (≈ 3.17 µM) | >50 µg/mL | 9 µg/mL (≈ 25.9 µM) |  |  |  |  | 
Cc1cccn2c(CSCc3ccccc3)c(-c3ccccc3)nc12 | > 2 µg/mL | > 2 µg/mL | 2 µg/mL (≈ 5.81 µM) | 11 | 1.2 µg/mL (≈ 3.48 µM) | > 2 µg/mL | 13 µg/mL | > 2 µg/mL |  |  |  |  | 
Cc1ccn2c(CSCc3ccccc3)c(-c3ccccc3)nc2c1 | > 20 µg/mL | > 20 µg/mL | > 50 µg/mL |  | > 20 µg/mL | > 20 µg/mL | >50 µg/mL | > 50 µg/mL |  |  |  |  | 
Cc1ccn2c(CSCc3ccccc3)c(C)nc2c1 | 10.5 µg/mL (≈ 37.2 µM) | > 5 µg/mL | 10 µg/mL (≈ 35.4 µM) | >15 | 3.4 µg/mL (≈ 12 µM) | 3.5 µg/mL (≈ 12.4 µM) | >50 µg/mL | 14.1 µg/mL (≈ 49.9 µM) |  |  |  |  | 
Cc1cccn2c(CSCc3ccccc3)cnc12 | 0.9 µg/mL (≈ 3.35 µM) | 0.3 µg/mL (≈ 1.12 µM) | > 1 µg/mL | 40 | 0.2 µg/mL (≈ 0.745 µM) | 0.2 µg/mL (≈ 0.745 µM) | 8 µg/mL | 0.4 µg/mL (≈ 1.49 µM) |  |  |  |  | 
Nc1nc2c(ncn2COCCO)c(=O)[nH]1 [ACYCLOVIR] |  |  |  |  |  |  | >100 µg/mL |  |  |  |  |  | 
O=c1[nH]c(=O)n([C@H]2C[C@H](O)[C@@H](CO)O2)cc1/C=C/Br [BRIVUDINE] | 0.0009 µg/mL (≈ 0.0027 µM) | 0.002 µg/mL (≈ 0.006 µM) | > 20 µg/mL |  |  |  | >50 µg/mL | > 50 µg/mL |  |  |  |  | 
Nc1nc2c(ncn2COC(CO)CO)c(=O)[nH]1 [GANCICLOVIR] |  |  |  |  | 0.5 µg/mL (≈ 1.96 µM) | 0.5 µg/mL (≈ 1.96 µM) | >100 µg/mL |  |  |  |  |  | 
